Laboratory results as given in ChEMBL document CHEMBL2401735, “Synthesis and cytotoxicity of novel (thiazol-2-yl)hydrazine derivatives as promising anti-Candida agents” (Eur J Med Chem, 2013).
Converted amounts (≈) assume the structure as drawn.

Tests used:
[1] = system: HEp-2; experiment: Cytotoxicity against human Hep2 cells assessed as appearance of autophagic vacuoles near to mitochondrial proximity in cytoplasm at 5 to 100 ug/ml after 24 hrs by transmission electron microscopic analysis; assay type: cell-based; conditions: hep-2, 24 h
Procedure, shortened: (§1)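 Hep2 cells treated and then examined by transmission electron microscopy, with unexposed cells as controls. Samples stained with 0.1% tannic acid for 30 min and uranyl acetate (5 mg/mL) for 1 h at 25 °C, dehydrated in graded acetone, embedded in Epon-812. Ultrathin sections counterstained with uranyl acetate and lead citrate before viewing.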

[2] = Cytotoxicity against human Hep2 cells assessed as reduction of cell viability after 24 hrs by trypan blue exclusion assay; assay type: cell-based; conditions: HEp-2 cells
Procedure, shortened: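 Hep2 cells in DMEM with 10% FBS, penicillin-streptomycin, 5% CO₂, 37 °C. Cells at 1 × 10⁵/mL exposed 24 h to seven concentrations (0.005-100 µg/mL), DMSO ≤0.5% final; controls were medium alone, DMSO, and 1 mM sodium nitroprusside. Cells scraped, allowed 30 min recovery, mixed 1:1 with 0.4% trypan blue, counted by hemocytometer by two operators.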

[3] = Cytotoxicity against human Hep2 cells assessed as cell survival fraction at 0.005 ug/ml after 24 hrs by trypan blue exclusion assay (reference value: 97 to 98%); assay type: cell-based; conditions: HEp-2 cells, read-out: Survival
[4] = Cytotoxicity against human Hep2 cells assessed as cell survival fraction at 0.05 ug/ml after 24 hrs by trypan blue exclusion assay (reference value: 97 to 98%); assay type: cell-based; conditions: HEp-2 cells, read-out: Survival
[5] = Cytotoxicity against human Hep2 cells assessed as cell survival fraction at 0.5 ug/ml after 24 hrs by trypan blue exclusion assay (reference value: 97 to 98%); assay type: cell-based; conditions: HEp-2 cells, read-out: Survival
[6] = Cytotoxicity against human Hep2 cells assessed as cell survival fraction at 5 ug/ml after 24 hrs by trypan blue exclusion assay (reference value: 97 to 98%); assay type: cell-based; conditions: HEp-2 cells, read-out: Survival
[7] = Cytotoxicity against human Hep2 cells assessed as cell survival fraction at 10 ug/ml after 24 hrs by trypan blue exclusion assay (reference value: 97 to 98%); assay type: cell-based; conditions: HEp-2 cells, read-out: Survival
[8] = Cytotoxicity against human Hep2 cells assessed as cell survival fraction at 50 ug/ml after 24 hrs by trypan blue exclusion assay (reference value: 97 to 98%); assay type: cell-based; conditions: HEp-2 cells, read-out: Survival
[9] = Cytotoxicity against human Hep2 cells assessed as cell survival fraction at 100 ug/ml after 24 hrs by trypan blue exclusion assay (reference value: 97 to 98%); assay type: cell-based; conditions: HEp-2 cells, read-out: Survival
[10] = system: [Candida] sake; experiment: Anticandida activity against Candida sake clinical isolate assessed as growth inhibition after 24 hrs by broth microdilution method; assay type: functional; conditions: Fermentozyma sake
Procedure, shortened: (§2)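 Clinical Candida isolates subcultured for purity and optimal growth before testing; compounds dissolved in DMSO. Broth microdilution per NCCLS in Sabouraud dextrose broth, serial dilutions, inoculum about 10³/mL, with growth control and medium-only control; 24 h incubation at 37 °C. MIC is the lowest concentration giving complete visible inhibition.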

[11] = system: Candida parapsilosis; experiment: Anticandida activity against Candida parapsilosis clinical isolate assessed as growth inhibition after 24 hrs by broth microdilution method; assay type: functional; conditions: Lodderomyces parapsilosis; procedure, shortened: as §2
[12] = system: Pichia kudriavzevii; experiment: Anticandida activity against Candida krusei clinical isolate assessed as growth inhibition after 24 hrs by broth microdilution method; assay type: functional; procedure, shortened: as §2
[13] = system: Candida tropicalis; experiment: Anticandida activity against Candida tropicalis clinical isolate assessed as growth inhibition after 24 hrs by broth microdilution method; assay type: functional; procedure, shortened: as §2
[14] = system: Nakaseomyces glabratus; experiment: Anticandida activity against Candida glabrata clinical isolate assessed as growth inhibition after 24 hrs by broth microdilution method; assay type: functional; procedure, shortened: as §2
[15] = system: Candida albicans; experiment: Anticandida activity against Candida albicans clinical isolate assessed as growth inhibition after 24 hrs by broth microdilution method; assay type: functional; procedure, shortened: as §2
[16] = system: Klebsiella oxytoca; experiment: Antibacterial activity against Klebsiella oxytoca assessed as growth inhibition after 18 to 22 hrs by broth microdilution method; assay type: functional
Procedure, shortened: (§3)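 Bacterial isolates subcultured for purity, identified conventionally. Broth microdilution per NCCLS in Mueller-Hinton II broth; plates with growth control (no compound) and medium-only control, incubated 18-22 h at 35 °C. MIC taken as lowest concentration giving complete growth inhibition by unaided eye.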

[17] = system: Proteus mirabilis; experiment: Antibacterial activity against Proteus mirabilis assessed as growth inhibition after 18 to 22 hrs by broth microdilution method; assay type: functional; procedure, shortened: as §3
[18] = system: Enterobacter sp.; experiment: Antibacterial activity against Enterobacter spp. assessed as growth inhibition after 18 to 22 hrs by broth microdilution method; assay type: functional; procedure, shortened: as §3
[19] = system: Escherichia coli; experiment: Antibacterial activity against Escherichia coli assessed as growth inhibition after 18 to 22 hrs by broth microdilution method; assay type: functional; procedure, shortened: as §3
[20] = system: Enterococcus faecalis; experiment: Antibacterial activity against […] assessed as growth inhibition after 18 to 22 hrs by broth microdilution method; assay type: functional; procedure, shortened: as §3
[21] = system: Staphylococcus warneri; experiment: Antibacterial activity against Staphylococcus warneri assessed as growth inhibition after 18 to 22 hrs by broth microdilution method; assay type: functional; procedure, shortened: as §3
[22] = system: Staphylococcus aureus; experiment: Antibacterial activity against Staphylococcus aureus assessed as growth inhibition after 18 to 22 hrs by broth microdilution method; assay type: functional; procedure, shortened: as §3
[23] = system: Streptococcus alpha-hemolyticus; experiment: Antibacterial activity against Streptococcus alpha-hemolyticus assessed as growth inhibition after 18 to 22 hrs by broth microdilution method
[24] = system: HEp-2; experiment: Cytotoxicity against human Hep2 cells assessed as dilatation of endoplasmic reticulum at 100 ug/ml after 24 hrs by transmission electron microscopic analysis; assay type: cell-based; conditions: hep-2, 24 h; procedure, shortened: as §1
[25] = system: HEp-2; experiment: Cytotoxicity against human Hep2 cells assessed as mitochondrial swelling at 5 ug/ml after 24 hrs by transmission electron microscopic analysis; assay type: cell-based; conditions: hep-2, 24 h; procedure, shortened: as §1
[26] = system: HEp-2; experiment: Cytotoxicity against human Hep2 cells assessed as loss of cristae at 5 ug/ml after 24 hrs by transmission electron microscopic analysis; assay type: cell-based; conditions: hep-2, 24 h; procedure, shortened: as §1
[27] = system: HEp-2; experiment: Cytotoxicity against human Hep2 cells assessed as cell survival at 100 ug/ml after 24 hrs by transmission electron microscopic analysis; assay type: cell-based; conditions: hep-2, 24 h; procedure, shortened: as §1
[28] = system: HEp-2; experiment: Cytotoxicity against human Hep2 cells assessed as induction of vacuolization in proximity of mitochondria at 5 ug/ml after 24 hrs by transmission electron microscopic analysis; assay type: cell-based; conditions: hep-2, 24 h; procedure, shortened: as §1
[29] = system: HEp-2; experiment: Cytotoxicity against human Hep2 cells assessed as appearance of finely granular cytoplasm at 5 ug/ml after 24 hrs by transmission electron microscopic analysis; assay type: cell-based; conditions: hep-2, 24 h; procedure, shortened: as §1

| SMILES | CC50 at 24 h [2] [µg/mL] | viability at 24 h, 0.005 ug/ml [3] [%] | viability at 24 h, 0.05 ug/ml [4] [%] | viability at 24 h, 0.5 ug/ml [5] [%] | viability at 24 h, 5 ug/ml [6] [%] | viability at 24 h, 10 ug/ml [7] [%] | viability at 24 h, 50 ug/ml [8] [%] | viability at 24 h, 100 ug/ml [9] [%] | MIC [10] [µg/mL] | MIC [11] [µg/mL] | MIC [12] [µg/mL] | MIC [13] [µg/mL] | MIC [14] [µg/mL] | MIC [15] [µg/mL] | MIC [16] [µg/mL] | MIC [17] [µg/mL] | MIC [18] [µg/mL] | MIC [19] [µg/mL] | MIC [20] [µg/mL] | MIC [21] [µg/mL] | further results |
| --- | --- | --- | --- | --- | --- | --- | --- | --- | --- | --- | --- | --- | --- | --- | --- | --- | --- | --- | --- | --- | --- |
| CCC/C(C)=N/Nc1nc(-c2ccc(C)cc2)cs1 | ≥ 100 | 97 | 94 | 91 | 93 | 83.2 | 72.8 | 62 | 2 (≈ 7.32 µM) | 2 (≈ 7.32 µM) | 2 (≈ 7.32 µM) | 2 (≈ 7.32 µM) | 0.5 (≈ 1.83 µM) | 0.5 (≈ 1.83 µM) | > 256 | > 256 | > 256 | > 256 | > 256 | > 256 | Activity [1]: Toxic; MIC [22]: > 256 µg/mL; MIC [23]: > 256 µg/mL |
| CC/C(C)=N/Nc1nc(-c2ccc(OC)cc2)cs1 | 25 (≈ 90.8 µM) | 78 | 71 | 64 | 69 | 64 | 0 | 0 | 2 (≈ 7.26 µM) | 2 (≈ 7.26 µM) | 2 (≈ 7.26 µM) | 2 (≈ 7.26 µM) | 2 (≈ 7.26 µM) | 0.25 (≈ 0.908 µM) | > 256 | > 256 | > 256 | > 256 | > 256 | > 256 | Activity [24]: Toxic; Activity [25]: Toxic; Activity [26]: Toxic; MIC [22]: > 256 µg/mL; MIC [23]: > 256 µg/mL |
| Clc1ccccc1C(c1ccccc1)(c1ccccc1)n1ccnc1 [CLOTRIMAZOLE] | 38 (≈ 110 µM) | 94.4 | 93 | 93.4 | 92.5 | – | 0 | 0 | 4 (≈ 11.6 µM) | – | – | 2 (≈ 5.8 µM) | 2 (≈ 5.8 µM) | – | – | – | – | – | – | – | Activity [27]: Toxic; Activity [28]: Toxic; Activity [29]: Toxic |
